Data reported in ChEMBL document CHEMBL1275289, “The synthesis, structure and activity evaluation of pyrogallol and catechol derivatives as Helicobacter pylori urease inhibitors” (Eur J Med Chem, 2010).

Columns and labels:
[1] = molecular target: T1, Urease subunit alpha/Urease subunit beta (Helicobacter pylori (strain ATCC 700392 / 26695) (Campylobacterpylori), UniProt P69996); test: Inhibition of cell free Helicobacter pylori ATCC 43504 urease assessed as reduction in ammonia production by indophenol based Berthelot color reaction method
How it was run: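 H. pylori ATCC 43504 grown 24 h at 37 °C, microaerobic (5% O2, 10% CO2, 85% N2), in Brucella broth with 10% heat-inactivated horse serum. Cells (2.0 × 10⁸ CFU/mL) pelleted at 5000 g, 4 °C, washed twice in PBS pH 7.4, stored at −80 °C, then sonicated 60 s in water with protease inhibitors. Extract preincubated with compound 1.5 h at room temperature; ammonia measured by indophenol method.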

[2] = molecular target: T1, Urease subunit alpha/Urease subunit beta; test: Inhibition of urease in intact Helicobacter pylori ATCC 43504 assessed as reduction in ammonia production by indophenol based Berthelot color reaction method
How it was run: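 H. pylori grown 24 h at 37 °C in Brucella broth with 10% heat-inactivated horse serum under microaerobic gas (5% O₂, 10% CO₂, 85% N₂). Cells harvested, washed twice in PBS pH 7.4, and resuspended to 4.0 × 10⁷ CFU/mL. Suspension pre-incubated with compound for 1.5 h at room temperature. Ammonia production measured by the indophenol (Berthelot) method.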

T1 sequence (P69996 whole entry): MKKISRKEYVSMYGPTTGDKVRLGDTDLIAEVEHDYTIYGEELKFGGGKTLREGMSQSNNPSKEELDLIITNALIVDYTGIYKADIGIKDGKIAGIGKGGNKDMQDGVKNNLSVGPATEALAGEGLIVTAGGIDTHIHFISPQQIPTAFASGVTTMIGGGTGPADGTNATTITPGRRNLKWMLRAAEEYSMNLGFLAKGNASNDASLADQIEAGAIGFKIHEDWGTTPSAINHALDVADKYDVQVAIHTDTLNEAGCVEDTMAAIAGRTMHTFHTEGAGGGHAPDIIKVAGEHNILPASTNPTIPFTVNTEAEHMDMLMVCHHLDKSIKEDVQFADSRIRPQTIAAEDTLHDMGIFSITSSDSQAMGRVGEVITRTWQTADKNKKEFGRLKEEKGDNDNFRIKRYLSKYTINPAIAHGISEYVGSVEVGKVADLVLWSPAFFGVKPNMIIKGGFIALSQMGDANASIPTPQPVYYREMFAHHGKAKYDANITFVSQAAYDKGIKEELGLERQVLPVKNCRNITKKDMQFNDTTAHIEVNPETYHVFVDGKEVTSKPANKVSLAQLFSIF
T1 sequence (P14916 whole entry, further chain): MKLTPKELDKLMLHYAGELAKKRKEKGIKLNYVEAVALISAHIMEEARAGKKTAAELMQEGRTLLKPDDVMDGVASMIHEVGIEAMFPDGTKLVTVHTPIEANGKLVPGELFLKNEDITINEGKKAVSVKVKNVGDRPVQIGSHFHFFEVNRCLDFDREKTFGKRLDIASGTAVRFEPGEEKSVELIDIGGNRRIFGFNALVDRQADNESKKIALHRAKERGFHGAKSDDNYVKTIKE

SMILES | IC50 [1] [µM] | IC50 [2] [µM]
COc1ccc(CCc2ccc(Cl)cc2)cc1OC | 254 | 
Oc1ccc(CCc2ccc(Br)cc2)c(O)c1O | 48 | 
Oc1ccc(CCc2cccc(Cl)c2)c(O)c1O | 50 | 
Oc1ccc(CCc2cccc(Br)c2)c(O)c1O | 52 | 
Oc1ccc(CCc2ccc(Cl)cc2)cc1O | 8.3 | 50.1
Oc1ccc(CCc2cccc(Cl)c2)cc1O | 15.7 | 94.7
CCc1ccc(O)c(O)c1O | 34 | 
CCCCc1ccc(O)c(O)c1O | 79 | 
CCCCCCc1ccc(O)c(O)c1O | 91 | 
CCCCCCCCc1ccc(O)c(O)c1O | 103 | 
CCCCCCCCCCc1ccc(O)c(O)c1O | 124 | 
Oc1ccc(CCc2ccc(F)cc2)cc1O | 6.2 | 32.4
Oc1ccc(CCc2ccc(O)c(O)c2)cc1 | 1.5 | 4.2
Oc1ccc(CCc2ccc(F)cc2)c(O)c1O | 43 | 
Oc1ccc(CCc2ccc(Cl)cc2)c(O)c1O | 47 | 
Oc1ccc(CCc2cccc(Br)c2)cc1O | 16.9 | 88.9
COc1ccc(CCc2ccc(O)c(O)c2)cc1OC | 22.7 | 
CCc1ccc(O)c(O)c1 | 4.9 | 17.3
CCCCc1ccc(O)c(O)c1 | 7.9 | 38.1
CCCCCCc1ccc(O)c(O)c1 | 12.3 | 77.8
CCCCCCCCc1ccc(O)c(O)c1 | 58 | 
COc1ccc(CCc2ccc(O)cc2)cc1OC | 204 | 
COc1ccc(CCc2cccc(Cl)c2)cc1OC | 235 | 
COc1ccc(CCc2ccc(O)c(O)c2O)cc1OC | 71 | 
CCOc1ccc(CCc2ccc(O)c(O)c2O)cc1OCC | 69 | 
CCCCCCCCCCCCc1ccc(O)c(O)c1O | 168 | 
CCCCCCCCCCCCCCc1ccc(O)c(O)c1O | 250 | 
Oc1ccc(CCc2ccc(O)c(O)c2O)cc1 | 32 | 
COc1ccc(CCc2ccccc2O)cc1OC | 227 | 
CC(=O)NO [ACETOHYDROXAMIC ACID] | 17.2 | 101
